# How the values were obtained:
# [1] = system: Rattus norvegicus; test: Compound at a dose of 3 mg/kg was administered orally to 6 week old male Wistar rats and was evaluated for the inhibition of sterol synthesis; assay type: functional; conditions: route oral
# In short: (§1)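 Oral dosing of 6-week-old male Wistar rats with test compound suspended in 0.5% methylcellulose. [14C]acetate (50 μCi/kg) given iv 1 h after the dose; animals killed 1 h later. Livers saponified and extracted with petroleum ether. Sterols precipitated with 0.5% digitonin in 50% ethanol (4 h, room temperature), then counted. Result is % inhibition vs control, mean ± SD (n = 6-10), Dunnett's test.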
# [2] = system: Rattus norvegicus; test: In vivo inhibition of sterol synthesis in rats following 10 mg/kg p.o.; assay type: functional; conditions: for inhibition in vivo at 10 mg/kg: Rattus norvegicus, po; in short: as §1
# [3] = system: Rattus norvegicus; test: Compound at a dose of 1 mg/kg was administered orally to 6 week old male Wistar rats and was evaluated for the inhibition of sterol synthesis; assay type: functional; conditions: route oral; in short: as §1
# [4] = species: Rattus norvegicus; test: Concentration required for 50% inhibitory activity against cholesterol synthesis in rat liver; assay type: functional
# In short: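 In vivo hepatic sterol synthesis in 6-week-old male Wistar rats. Oral doses of 1, 3 and 10 mg/kg in 0.5% methylcellulose. [14C]acetate (50 μCi/kg) iv 1 h post-dose; killed 1 h later. Radioactivity of digitonin-precipitable liver sterols measured. ED50 is the oral dose giving 50% inhibition of sterol synthesis.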
# [5] = biological target: T1, Squalene synthase (Homo sapiens, UniProt P37268); test: Inhibition of squalene synthase from human hepatoma cells (HepG2)
# T1 sequence (P37268 whole entry): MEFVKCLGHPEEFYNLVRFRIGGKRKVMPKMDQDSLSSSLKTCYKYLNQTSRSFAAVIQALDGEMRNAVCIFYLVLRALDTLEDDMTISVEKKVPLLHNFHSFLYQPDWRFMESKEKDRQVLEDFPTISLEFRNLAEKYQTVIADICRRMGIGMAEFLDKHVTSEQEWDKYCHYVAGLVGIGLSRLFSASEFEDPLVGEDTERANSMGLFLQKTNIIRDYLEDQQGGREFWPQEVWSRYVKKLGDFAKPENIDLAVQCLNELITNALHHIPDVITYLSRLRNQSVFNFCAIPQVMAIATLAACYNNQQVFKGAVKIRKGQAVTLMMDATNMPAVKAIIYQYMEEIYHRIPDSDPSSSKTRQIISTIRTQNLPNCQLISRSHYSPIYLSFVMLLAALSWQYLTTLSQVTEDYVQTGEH
# In short: (§2)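 Enzyme source: microsomes from HepG2 cells grown in DMEM/10% FBS, sonicated in phosphate/nicotinamide/MgCl2 buffer. Reaction contained 5 µM [1-3H]FPP, 1 mM NADPH, 5 mM MgCl2, 6 mM glutathione, 100 mM potassium phosphate pH 7.4, 2% DMSO final, 0.8 µg protein. Run 45 min at 37 °C. Chloroform-extracted [3H]squalene counted. IC50 from one run in duplicate.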
# [6] = system: Rattus norvegicus; test: Compound was evaluated in vivo for its inhibitory activity against cholesterol synthesis in rat liver; assay type: functional; in short: as §1
# [7] = biological target: T1, Squalene synthase; test: Inhibitory activity against squalene synthase derived from human hepatoma cells (HepG2); in short: as §2
# [8] = system: Rattus norvegicus; test: Compound at a dose of 3 mg/kg was dministered orally to 6 week old male Wistar rats and was evaluated for the inhibition of terol synthesis; assay type: functional; conditions: route oral; in short: as §1
Compound,IC50 [5] [nM],inhibition in vivo at 10 mg/kg [2] [%],other results
COc1cccc([C@H]2O[C@H](CC(=O)N3CCC(CC(=O)O)CC3)C(=O)N(CC(C)(C)CO)c3ccc(Cl)cc32)c1OC,45,77,"inhibition in vivo at 3 mg/kg [1]: 20%; Inhibition ([2]; route oral, 10 mg/kg): 64%; inhibition in vivo at 1 mg/kg [3]: 11%; ED50 [4]: 6.8 mg/kg"
COc1cccc([C@H]2O[C@H](CC(=O)[O-])C(=O)N(CC(C)(C)C)c3ccc(Cl)cc32)c1OC.[Na+],–,–,ED50 [6]: 3 mg/kg
COc1cccc([C@H]2O[C@H](CC(=O)N3CCC(CCCC(=O)O)CC3)C(=O)N(CC(C)(C)CO)c3ccc(Cl)cc32)c1OC,70,87,–
COc1cccc([C@H]2O[C@H](CC(=O)N3CCC(CC(=O)O)CC3)C(=O)N(CC(C)(C)COC(=O)C(C)C)c3ccc(Cl)cc32)c1OC,–,34,IC50 [7]: 89 nM
CCC(=O)OCC(C)(C)CN1C(=O)[C@@H](CC(=O)N2CCC(CC(=O)O)CC2)O[C@H](c2cccc(OC)c2OC)c2cc(Cl)ccc21,87,40,–
COc1cccc([C@H]2O[C@H](CC(=O)NCCCCC(=O)O)C(=O)N(CC(C)(C)CO)c3ccc(Cl)cc32)c1OC,38,50,–
CCCC(=O)OCC(C)(C)CN1C(=O)[C@@H](CC(=O)N2CCC(CC(=O)O)CC2)O[C@H](c2cccc(OC)c2OC)c2cc(Cl)ccc21,93,30,–
COc1cccc([C@H]2O[C@H](CC(=O)N3CCC(C(=O)O)CC3)C(=O)N(CC(C)(C)CO)c3ccc(Cl)cc32)c1OC,–,26,–
COc1cccc([C@H]2O[C@H](CC(=O)N3CCC(CCC(=O)O)CC3)C(=O)N(CC(C)(C)CO)c3ccc(Cl)cc32)c1OC,61,76,–
COc1cccc([C@H]2O[C@H](CC(=O)N3CCC(CC(=O)O)CC3)C(=O)N(CC(C)(C)COC(C)=O)c3ccc(Cl)cc32)c1OC [LAPAQUISTAT ACETATE],78,81,inhibition in vivo at 1 mg/kg [3]: 31%; ED50 [4]: 2.9 mg/kg; inhibition in vivo at 3 mg/kg [8]: 42%
COc1cccc([C@H]2O[C@H](CC(=O)NCCCC(=O)O)C(=O)N(CC(C)(C)CO)c3ccc(Cl)cc32)c1OC,32,59,–
COc1cccc([C@H]2O[C@H](CC(=O)N3CCC(CC(=O)O)CC3)C(=O)N(CC(C)(C)COCOC(=O)C(C)(C)C)c3ccc(Cl)cc32)c1OC,–,43,IC50 [7]: 471 nM

# The remaining molecules from weak to strong by IC50 [5], led by results:
IC50 [5] [nM],Compound,inhibition in vivo at 10 mg/kg [2] [%],other results
28,COc1cccc([C@H]2O[C@H](CC(=O)NC(CC(C)C)C(=O)O)C(=O)N(CC(C)(C)CO)c3ccc(Cl)cc32)c1OC (stereo partly specified),14,–
21,COc1cccc([C@H]2O[C@H](CC(=O)N[C@@H](C)C(=O)O)C(=O)N(CC(C)(C)CO)c3ccc(Cl)cc32)c1OC,14,–
18,COc1cccc([C@H]2O[C@H](CC(=O)N(C)CC(=O)O)C(=O)N(CC(C)(C)CO)c3ccc(Cl)cc32)c1OC,-1,–
18,COc1cccc([C@H]2O[C@H](CC(=O)N[C@H](C)C(=O)O)C(=O)N(CC(C)(C)CO)c3ccc(Cl)cc32)c1OC,31,–
15,COc1cccc([C@H]2O[C@H](CC(=O)NCCC(=O)O)C(=O)N(CC(C)(C)CO)c3ccc(Cl)cc32)c1OC,19,–
15,COc1cccc([C@H]2O[C@H](CC(=O)NCC(=O)O)C(=O)N(CC(C)(C)CO)c3ccc(Cl)cc32)c1OC,14,–

# Reference: ChEMBL document CHEMBL1135616, “Synthesis of novel 4,1-benzoxazepine derivatives as squalene synthase inhibitors and their inhibition of cholesterol synthesis” (J Med Chem, 2002)
